Molecules are shown by their SMILES.

For series [1], the system named is Mus musculus. In words: Analgesic activity in 5 mg/kg naloxone pretreated Swiss albino mouse assessed as analgesia at 100 mg/kg by hot plate method. It counts as functional. Summed up:
(§1)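 Mice, n = 7 per group, were placed one at a time on a hot plate held at 55 ± 1.0 °C. Latency to forepaw licking or to jumping out of the glass beaker was recorded, with a cut-off of 30 s. Latency was read 30 min after compound at 100 mg/kg or sunflower oil vehicle. In naloxone groups, naloxone 5 mg/kg ip was given 15 min before compound. Results are reported as % analgesia, mean ± SEM.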
In general terms: Thermal pain tests record how soon the animal reacts.

In series [2] the test system is Mus musculus. In words: Antinociceptive activity in 5 mg/kg naloxone pretreated Swiss albino mouse assessed as protection against acetic acid-induced writhing at 100 mg/kg, ip administered 30 mins before acetic acid challenge. It counts as functional. Summed up: (§2)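 Mice, n = 7 per group, received sunflower oil vehicle or compound at 100 mg/kg ip. 30 min later they were given 0.6% acetic acid ip at 10 mL/kg. Abdominal contractions and stretches were counted over 10 min, starting 5 min after the acetic acid. In naloxone groups, naloxone was given 15 min before compound. % protection = [(control mean − treated mean)/control mean] × 100.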
In general terms: Writhing tests count abdominal constrictions after an irritant is injected.

The species named for series [3] is Mus musculus. The series can be described thus: Neurological deficit effect in Swiss albino mouse assessed as effect on motor coordination by measuring fall latency by Rota rod test. To be noted: in vivo. Summed up:
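Mice were trained for three consecutive days on a Rota-Rod at 16 rev/min, and only those staying on longer than 180 s were used. Each mouse was tested on the rod 5 min after the hot plate test, and the latency to fall was recorded.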
On the technique in general: In the rotarod test animals must keep their balance on a rotating rod.

The test system of series [4] is Mus musculus. The series can be described thus: Toxicity in Swiss albino mouse assessed as mortality at 100 mg/kg. It is filed as organism-based. The arrangement: dose 100 mg/kg. To be noted: in vivo.
In series [5] the test system is Mus musculus. The series can be described thus: Analgesic activity in Swiss albino mouse assessed as analgesia at 100 mg/kg by hot plate method. It is filed as functional. Summed up:
as §1

The test system of series [6] is Mus musculus. In words: Antinociceptive activity in Swiss albino mouse assessed as protection against acetic acid-induced writhing at 100 mg/kg, ip administered 30 mins before acetic acid challenge. To be noted: route intraperitoneal. It counts as functional. Summed up:
as §2

Series [7] has as its system Mus musculus. In words: Analgesic activity in Swiss albino mouse assessed as analgesia at 10 mg/kg by hot plate method. It is filed as functional. Summed up: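 Mice (n = 7) were dosed with the test compound in sunflower oil vehicle. Thirty minutes later each mouse was placed on a hot plate at 55 ± 1.0 °C. Latency to forepaw licking or jumping out of the glass beaker was recorded, with a 30 s cut-off. Values are mean ± SEM % analgesia.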

Series [8] deals with Mus musculus. In words: Antinociceptive activity in Swiss albino mouse assessed as protection against acetic acid-induced writhing at 10 mg/kg, ip administered 30 mins before acetic acid challenge. It counts as functional. To be noted: route intraperitoneal. Summed up: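 Mice (n = 7) were given the compound i.p. in sunflower oil vehicle, then 0.6% acetic acid i.p. (10 mL/kg) 30 min later. Abdominal contractions and stretches were counted for 10 min, starting 5 min after the acid. % protection = [(control mean − treated mean)/control mean] × 100. Values are mean ± SEM.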

Regarding `COc1ccc(C2CC(c3ccccc3)=NN2C(=O)CSc2nc3ccccc3[nH]2)cc1` (stereo not drawn), the Activity is listed as -1.34% with Mus musculus [1]; 22.32% in the series on Mus musculus [2]; “Non-toxic” in the series listed under Mus musculus [3]; “Non-toxic” with Mus musculus [4]; 60.6% in the series on Mus musculus [5]; 97.21% in the series on Mus musculus [6].
Consider `Cc1ccc(C2=NN(C(=O)CSc3nc4ccccc4[nH]3)C(c3ccccc3)C2)cc1C` (stereo not drawn), for which the Activity in the series on Mus musculus [1] was -0.58%; with Mus musculus [2] it was 19.07%; in the series listed under Mus musculus [3], “Non-toxic”; in the series on Mus musculus [4], “Non-toxic”; in the series on Mus musculus [5], 82.5%; in the series on Mus musculus [6], 97.67%.
With `O=C(CSc1nc2ccccc2[nH]1)N1N=C(c2ccccc2)CC1c1ccccc1` (stereo not drawn), the Activity in the series with Mus musculus [1] is -1.5%; in the series on Mus musculus [2], 12.56%; in the series listed under Mus musculus [3] it was “Non-toxic”; in the series with Mus musculus [4], “Non-toxic”; with Mus musculus [5] it was 61.9%; in the series with Mus musculus [6] it was 85.13%.
`Cc1ccc(C2=NN(C(=O)CSc3nc4cc(Cl)ccc4o3)C(c3ccccc3)C2)cc1C` (stereo not drawn): the Activity with Mus musculus [1] is -0.97%; in the series on Mus musculus [2], 21.39%; in the series filed under Mus musculus [3] it was “Non-toxic”; in the series with Mus musculus [4], “Non-toxic”; with Mus musculus [5], 72.6%; in the series on Mus musculus [6], 98.14%.
On to `O=C(CSc1nc2cc(Cl)ccc2o1)N1N=C(c2ccccc2)CC1c1ccccc1` (stereo not drawn), for which the Activity is on record as -1.32% in the series with Mus musculus [1]; 7.44% with Mus musculus [2]; “Non-toxic” in the series filed under Mus musculus [3]; “Non-toxic” in the series with Mus musculus [4]; 59.7% in the series on Mus musculus [5]; 57.72% with Mus musculus [6].
For `COc1ccc(C2CC(c3ccccc3)=NN2C(=O)CSc2nc3cc(Cl)ccc3o2)cc1` (stereo not drawn), the Activity with Mus musculus [1] is -2.95%; in the series on Mus musculus [2], 5.58%; in the series listed under Mus musculus [3], “Non-toxic”; in the series with Mus musculus [4], “Non-toxic”; in the series on Mus musculus [5] it was 47.7%; in the series on Mus musculus [6] it was 43.32%.
For the compound `CN1CC[C@]23c4c5ccc(O)c4O[C@H]2[C@@H](O)C=C[C@H]3[C@H]1C5` [MORPHINE], the Activity in the series with Mus musculus [7] is on record as 92.9%; with Mus musculus [8], 87.45%.

These data come from ChEMBL document CHEMBL1158344, “Synthesis and antinociceptive activities of some pyrazoline derivatives” (Eur J Med Chem, 2009).
